Measurements from paper PMC5483893 (Journal of Medicinal Chemistry, 2017).

What follows are compounds tested on acetylated α-tubulin (AcTub) in QBI-293 cells (assay: Acetyl-tubulin assay). Conditions: 1 or 10 μM.
Type: cell-based
Procedure, shortened: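 QBI-293 cells kept at 37 °C, 5% CO₂, trypsinised and plated at 6 × 10⁵ cells/well, then exposed overnight-later to vehicle (DMSO) or test compound for 4 h. Lysis in RIPA with protease inhibitors, 1 mM PMSF and 1 μM TSA; 100000g spin, 30 min, 4 °C. BCA protein, then AcTub ELISA. Fold-change versus vehicle, at least triplicate, two-tailed unpaired t test.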
With `Cc1ncn(-c2ccc(Cl)cc2)c1-c1c(F)ccc(Cl)c1F` [Compound 29, 5-(3-Chloro-2,6-difluorophenyl)-1-(4-chlorophenyl)-4-methyl-1H-imidazole] the “elevation in AcTub without decrease of α-tubulin” value was “produce an elevation in AcTub at 1 or 10 μM without decreasing α-tubulin level”.
With `Cc1nc(C)n(-c2ccc(Cl)cc2)c1-c1c(F)ccc(Cl)c1F` [Compound 31, 5-(3-Chloro-2,6-difluorophenyl)-1-(4-chlorophenyl)-2,4-dimethyl-1H-imidazole] the “elevation in AcTub without decrease of α-tubulin” value was “produce an elevation in AcTub at 1 or 10 μM without decreasing α-tubulin level”.
`Cc1ncn(-c2ccc(Cl)cc2)c1-c1c(F)ccc(F)c1F` [Compound 35, 1-(4-Chlorophenyl)-4-methyl-5-(2,3,6-trifluorophenyl)-1H-imidazole] was tested, and the “elevation in AcTub without decrease of α-tubulin” value was “produce an elevation in AcTub at 1 or 10 μM without decreasing α-tubulin level”.
For `Cc1nc(Cl)n(-c2ccc(Cl)cc2)c1-c1c(F)ccc(F)c1F` [Compound 36, 2-Chloro-1-(4-chlorophenyl)-4-methyl-5-(2,3,6-trifluorophenyl)-1H-imidazole], the “elevation in AcTub without decrease of α-tubulin” value was “produce an elevation in AcTub at 1 or 10 μM without decreasing α-tubulin level”.
`Fc1cc(F)c(-c2c(Cl)ncn2-c2ccc(Cl)cc2)c(F)c1` [Compound 54, 4-Chloro-1-(4-chlorophenyl)-5-(2,4,6-trifluorophenyl)-1H-imidazole] was tested, and the “elevation in AcTub without decrease of α-tubulin” value was “produce an elevation in AcTub at 1 or 10 μM without decreasing α-tubulin level”.
In the case of `COc1ccc(-n2cnc(Cl)c2-c2c(F)cc(F)cc2F)cc1` [Compound 59, 4-Chloro-1-(4-methoxyphenyl)-5-(2,4,6-trifluorophenyl)-1H-imidazole], the “elevation in AcTub without decrease of α-tubulin” value is reported as “produce an elevation in AcTub at 1 or 10 μM without decreasing α-tubulin level”.
In the case of `COc1ccc(-n2c(-c3c(F)cc(F)cc3F)cnc2Cl)cc1` [Compound 60, 2-Chloro-1-(4-methoxyphenyl)-5-(2,4,6-trifluorophenyl)-1H-imidazole], the “elevation in AcTub without decrease of α-tubulin” value is reported as “produce an elevation in AcTub at 1 or 10 μM without decreasing α-tubulin level”.
In the case of `Fc1ccc(Cl)c(F)c1-c1c(Cl)ncn1-c1ccc(Cl)cc1` [Compound 64, 4-Chloro-5-(3-chloro-2,6-difluorophenyl)-1-(4-chlorophenyl)-1H-imidazole], the “elevation in AcTub without decrease of α-tubulin” value is reported as “produce an elevation in AcTub at 1 or 10 μM without decreasing α-tubulin level”.
For `Fc1cc(-n2c(-c3c(F)ccc(F)c3F)cnc2Cl)ccc1Cl` [Compound 72, 2-Chloro-1-(4-chloro-3-fluorophenyl)-5-(2,3,6-trifluorophenyl)-1H-imidazole], the “elevation in AcTub without decrease of α-tubulin” value was “produce an elevation in AcTub at 1 or 10 μM without decreasing α-tubulin level”.
For `Cc1nc(Cl)c(-c2c(F)cc(F)cc2F)n1-c1ccc(Cl)nc1` [Compound 74, 2-Chloro-5-(4-chloro-2-methyl-5-(2,4,6-trifluorophenyl)-1H-imidazol-1-yl)pyridine], the “elevation in AcTub without decrease of α-tubulin” value was “produce an elevation in AcTub at 1 or 10 μM without decreasing α-tubulin level”.
`Fc1cc(Cl)ccc1-n1cnc(Cl)c1-c1c(F)cccc1F` [Compound 78, 4-Chloro-1-(4-chloro-2-fluorophenyl)-5-(2,6-difluorophenyl)-1H-imidazole] was tested, and the “elevation in AcTub without decrease of α-tubulin” value was “produce an elevation in AcTub at 1 or 10 μM without decreasing α-tubulin level”.
For `Fc1cccc(F)c1-c1c(Cl)ncn1-c1ccccc1Cl` [Compound 102, 4-Chloro-1-(2-chlorophenyl)-5-(2,6-difluorophenyl)-1H-imidazole], the “elevation in AcTub without decrease of α-tubulin” value was “produce an elevation in AcTub at 1 or 10 μM without decreasing α-tubulin level”.

Same assay, conditions: QBI-293 cells, 1 and 10 μM
With `Fc1cc(F)c(-c2cncn2-c2ccc(Cl)cc2)c(F)c1` [Compound 25, 1-(4-Chlorophenyl)-5-(2,4,6-trifluorophenyl)-1H-imidazole] the “MT activity (AcTub increase), inactive compounds” value (shortened to “MT activity (AcTub increase)”) was “do not cause a detectable increase in AcTub”.
With `COc1ccc(-n2cncc2-c2c(F)cc(F)cc2F)cc1` [Compound 26, 1-(4-Methoxyphenyl)-5-(2,4,6-trifluorophenyl)-1H-imidazole] the “MT activity (AcTub increase)” value was “do not cause a detectable increase in AcTub”.
With `Fc1cccc(F)c1-c1cncn1-c1ccc(OC(F)(F)F)cc1` [Compound 42, 5-(2,6-Difluorophenyl)-1-(4-(trifluoromethoxy)phenyl)-1H-imidazole] the “MT activity (AcTub increase)” value was “do not cause a detectable increase in AcTub”.
For `Fc1cccc(F)c1-c1cncn1-c1ccc(Cl)cc1` [Compound 43, 1-(4-Chlorophenyl)-5-(2,6-difluorophenyl)-1H-imidazole], the “MT activity (AcTub increase)” value was “do not cause a detectable increase in AcTub”.
`Cc1cc(F)c(-c2cncn2-c2ccc(Cl)cc2)c(F)c1` [Compound 48, 1-(4-Chlorophenyl)-5-(2,6-difluoro-4-methylphenyl)-1H-imidazole] was tested, and the “MT activity (AcTub increase)” value was “do not cause a detectable increase in AcTub”.
With `COc1ccc(F)c(-c2cncn2-c2ccc(Cl)cc2)c1F` [Compound 49, 1-(4-Chlorophenyl)-5-(2,6-difluoro-3-methoxyphenyl)-1H-imidazole] the “MT activity (AcTub increase)” value was “do not cause a detectable increase in AcTub”.
`Clc1ccc(-n2cncc2-c2ccccc2)cc1` [Compound 50, 1-(4-Chlorophenyl)-5-phenyl-1H-imidazole] was tested, and the “MT activity (AcTub increase)” value was “essentially devoid of MT activity”.
`Fc1cccc(F)c1-c1cncn1-c1ccccc1` [Compound 52, 5-(2,6-Difluorophenyl)-1-phenyl-1H-imidazole] was tested, and the “MT activity (AcTub increase)” value was “do not cause a detectable increase in AcTub”.
For `Fc1cccc(F)c1-c1cncn1-c1ccccc1Cl` [Compound 53, 1-(2-Chlorophenyl)-5-(2,6-difluorophenyl)-1H-imidazole], the “MT activity (AcTub increase)” value was “do not cause a detectable increase in AcTub”.
In the case of `Fc1ccc(-c2cnc(Cl)n2-c2ccc(Cl)cc2)cc1` [Compound 75, 2-Chloro-1-(4-chlorophenyl)-5-(4-fluorophenyl)-1H-imidazole], the “MT activity (AcTub increase)” value is reported as “essentially devoid of MT activity”.
In the case of `Fc1ccc(-c2c(Cl)ncn2-c2ccc(Cl)cc2)cc1` [Compound 76, 4-Chloro-1-(4-chlorophenyl)-5-(4-fluorophenyl)-1H-imidazole], the “MT activity (AcTub increase)” value is reported as “essentially devoid of MT activity”.
`Fc1ccc(F)c(-c2c(Cl)ncn2-c2ccc(Cl)cc2)c1` [Compound 80, 4-Chloro-1-(4-chlorophenyl)-5-(2,5-difluorophenyl)-1H-imidazole] was tested, and the “MT activity (AcTub increase)” value was “inactive”.

The compounds below were run on total α-tubulin in QBI-293 cells (assay: Total α-tubulin ELISA). Conditions: at doses typically required to induce an elevation in AcTub.
Type: cell-based
Procedure, shortened: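 QBI-293 cells were plated at 6 × 10⁵ cells/well, grown overnight at 37 °C and 5% CO₂, then given fresh medium with vehicle (DMSO) or 1 and 10 μM test compound for 4 h. Lysis was in RIPA with protease inhibitors, 1 mM PMSF and 1 μM TSA, followed by 100000g for 30 min at 4 °C. Supernatant was BCA-normalized and α-tubulin measured by ELISA as fold-change versus vehicle. Samples were run at least in triplicate; significance was by two-tailed unpaired t test.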
In the case of `Cc1nc(Cl)n(-c2ccc(Cl)cc2)c1-c1c(F)ccc(Cl)c1F` [Compound 30, 2-Chloro-5-(3-chloro-2,6-difluorophenyl)-1-(4-chlorophenyl)-4-methyl-1H-imidazole], the “effect on total α-tubulin levels” value is reported as “cause a significant reduction in total α-tubulin levels”.
`Cc1ncc(-c2c(F)ccc(F)c2F)n1-c1ccc(Cl)cc1` [Compound 34, 1-(4-Chlorophenyl)-2-methyl-5-(2,3,6-trifluorophenyl)-1H-imidazole] was tested, and the “effect on total α-tubulin levels” value was “cause a significant reduction in total α-tubulin levels”.
`Cc1ccc(F)c(-c2c(Cl)ncn2-c2ccc(Cl)cc2)c1F` [Compound 62, 4-Chloro-1-(4-chlorophenyl)-5-(2,6-difluoro-3-methylphenyl)-1H-imidazole] was tested, and the “effect on total α-tubulin levels” value was “cause a significant reduction in total α-tubulin levels”.
